# Shown are actives, neighbours in structure and some others; about 4.6% of the full set was active somewhere.
# MDM2 E3 inh = MDM2-luciferase reporter signal enhancers, primary screen, MDM2 E3 ligase inhibitor project, cell-based, luminescence, 1536-well | actives 0.11% (n = 210,000) | E3 ubiquitin-protein ligase Mdm2 (Homo sapiens), Q00987 | signal enhancement, % at 5 µM | cell-based MDM2 ubiquitination luciferase reporter, 2 h; 0 = plate control, 100 = twice control, blank-subtracted;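 active = signal enhancement of 30% or more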;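 also: luminescence tracks abundance of the self-degrading MDM2-luciferase fusion protein; higher signal means inhibition of MDM2 E3 ligase activity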
#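 Assay system: stable mammalian line carrying autodegrading MDM2–luciferase fusion reporter; Input: 2000 cells in each well; Compound dosing: single-point 5 µM; Schedule: 2 h compound exposure at 37 °C; Signal: SteadyLite luciferase luminescence after 15 min room-temperature reagent incubation; Evaluation: % luminescence enhancement versus blank-corrected plate control mean; Benchmarks: plate controls and plate blanks.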
# APP 5'UTR act = activators of APP 5'UTR luciferase reporter, primary screen, SH-SY5Y cells | activation, % at 2 µM | actives 1% (n = 190,000) | SH-SY5Y APP 5'UTR luciferase reporter, luminescence; zero percent = DMSO vehicle wells | AID 1276, 2008;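 active = activation above a set limit, based on mean plus 3 SD of controls, cut at about 140% in these data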
# STAT1 act = STAT1 signaling activators, primary screen, cell-based, HTS, luciferase reporter | NIH 3T3 STAT1-luciferase reporter, IFN-gamma, luminescence; 100% = IFN-gamma alone, no compound | activation (% of control), % at 5.5 µM | actives 2.6% (n = 200,000);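 active = activation above the screen-wide mean activation plus 3 SD, cut at about 130% in these data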
# NF-kB neuron act = activators of NF-kB expression in neurons, primary screen, cell-based, HTS; fold change at 12.5 µM; human neuronal cells, NF-kB reporter expression; stronger effect = higher value; actives 1.6% (n = 190,000); AID 1239, 2008; in the data active = fold change above about 3.3
# Wee1 stabilizer = Wee1 degradation inhibitors, primary screen, cell-based, HeLa, Wee1K328M-luciferase, luminescence; Wee1-like protein kinase (Homo sapiens), P30291; HeLa Luc-Wee1K328M stability; 100% = proteasome inhibitor MG132 effect; reporter increase, % at 5 µM; actives 1.2% (n = 220,000); AID 1321, 2008;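 active = activation above the mean of all tested compounds plus 3 SD, set per screening run, cut at about 8.8% in these data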;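 also: cells exposed to compound for 20 h before luminescence read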
# p97 inhibitor = inhibitors of human p97 ATPase, primary screen, biochemical | Transitional endoplasmic reticulum ATPase (Homo sapiens), P55072 | recombinant p97 ATPase, Kinase-Glo ATP luminescence, 3 h | inhibition, % at 8 µM | actives 0.42% (n = 220,000); in the data active = inhibition above about 15%
# Target sequence (P55072 whole entry, looked up): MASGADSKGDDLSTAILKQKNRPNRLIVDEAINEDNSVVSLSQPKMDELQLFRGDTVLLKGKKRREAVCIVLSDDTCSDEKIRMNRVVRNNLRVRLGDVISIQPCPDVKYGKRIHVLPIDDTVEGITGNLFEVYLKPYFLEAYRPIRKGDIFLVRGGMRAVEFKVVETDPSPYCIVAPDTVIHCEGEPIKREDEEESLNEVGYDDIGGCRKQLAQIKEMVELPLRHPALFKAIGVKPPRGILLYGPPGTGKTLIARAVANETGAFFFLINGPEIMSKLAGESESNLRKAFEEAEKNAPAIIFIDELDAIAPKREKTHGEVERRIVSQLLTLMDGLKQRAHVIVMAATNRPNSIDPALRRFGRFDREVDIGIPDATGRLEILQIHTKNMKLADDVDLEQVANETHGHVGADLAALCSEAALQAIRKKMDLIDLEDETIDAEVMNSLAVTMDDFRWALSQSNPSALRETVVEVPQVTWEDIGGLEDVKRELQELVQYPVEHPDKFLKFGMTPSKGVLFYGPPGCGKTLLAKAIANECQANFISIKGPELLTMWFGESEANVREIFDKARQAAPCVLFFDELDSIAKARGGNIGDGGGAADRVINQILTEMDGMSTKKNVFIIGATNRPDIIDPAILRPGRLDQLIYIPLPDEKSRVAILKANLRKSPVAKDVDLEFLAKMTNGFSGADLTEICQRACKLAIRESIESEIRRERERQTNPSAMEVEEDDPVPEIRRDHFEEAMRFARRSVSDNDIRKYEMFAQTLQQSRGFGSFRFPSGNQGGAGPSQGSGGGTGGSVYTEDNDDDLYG
# Hits are given with their value; - = inactive; . = no result given.
SMILES,MDM2 E3 inh,APP 5'UTR act,STAT1 act,NF-kB neuron act,Wee1 stabilizer,p97 inhibitor
COc1cccc(OC)c1C(=O)NNC(=O)c1cccc(COc2ccc3c(c2)CCC3)c1,31.2,-,-,-,-,-
CCn1c(C)nc2cc(-c3nc4n(n3)Cc3ccccc3-4)ccc21,-,-,-,-,-,-
COc1ccc(C(=O)/C=C/Nc2cc(C)on2)cc1,-,-,138.9,4.27,-,-
CCOC(=O)Cc1csc(NC(=O)Nc2ccc(Cl)cc2)n1,-,.,.,.,-,-
CCN1CCN(C(=S)Nc2ccc3nc4n(c(=O)c3c2)CCCCC4)CC1,-,-,-,-,-,-
COc1cc(NC(=O)c2ccnc(N)c2)cc(C(=O)Nc2cccc(C(F)(F)F)c2)c1,-,.,.,.,.,.
Cc1cccc(N(CC(=O)NCc2ccco2)C(=O)CCC(=O)Nc2nccs2)c1,-,-,-,-,-,-
Nc1nonc1NC(=O)CSc1ncccc1C(=O)O,-,-,-,-,14,-
CCOC(=O)c1cc2ccc3ccccc3c2s1,-,-,151,-,-,-
c1ccc(-c2ncc(-c3ccn[nH]3)s2)cc1,-,230.5,-,7.31,-,-
CCOC(=O)c1cc2c(N)c(C(=O)c3ccc(Br)cc3)sc2[nH]c1=O,-,-,-,-,-,-
CCOC(=O)c1[nH]ncc1CN1CCCC(C(=O)c2ccc(C(C)(C)C)cc2)C1 (stereo not drawn),-,-,-,-,-,-
COc1cccc(/C=N/n2c(N)nc3ccccc32)c1OC,-,-,-,-,-,-
Cc1nnc(SCC(=O)Nc2nc(-c3ccc(F)cc3)cs2)[nH]c1=O,-,-,-,-,-,-
C/C(=N\NC(=O)Cn1nnc2ccccc21)c1ccco1,-,-,-,-,-,-
Brc1ccc(-c2ncc(-c3ccccc3)cn2)cc1,-,-,139,5.7,-,-
Cc1nn(-c2ccccc2)c(Cl)c1/C=N/NC(=O)OC(C)(C)C,-,-,139,-,-,-
O=C(CCCn1c(=O)[nH]c2ccccc2c1=O)N1CCN(c2ccccn2)CC1,.,-,-,-,-,-
CCCCOc1ccc(NC(=O)Nc2nnc(C)s2)cc1,-,.,.,.,-,-
Cn1nc(-c2ccc(C(=O)NCCO)cc2)c2ccccc2c1=O,-,.,.,.,-,-
O=C(Nc1nc2ccccc2s1)c1ccc(F)cc1,-,173,-,9,-,-
COc1nc(-c2ccccc2)ccc1-c1noc(-c2ccccc2)n1,-,-,-,-,-,-
CSc1ccc(/C=C/C(=O)NC(=O)c2ccccc2O)cc1,-,-,-,3.7,-,-
CC(C)C(NC(=O)c1ccccc1F)C(=O)NCCc1ccccn1 (stereo not drawn),-,-,-,-,-,-
Cc1ccc(-n2nc3cc(C)c(N)cc3n2)cc1,-,-,-,3.9,-,-
SMILES,MDM2 E3 inh,APP 5'UTR act,STAT1 act,NF-kB neuron act,Wee1 stabilizer,p97 inhibitor
CCOc1nc(OCC)c2cnn(C)c2n1,-,.,.,.,-,-
O=S(=O)(c1ccccc1)c1cnc(-c2ccccc2)nc1N1CCCCC1,-,-,144.9,-,-,-
COc1ccc(N2CC(C(=O)N/N=C/c3ccc(C)cc3)CC2=O)cc1 (stereo not drawn),-,-,-,-,-,15
CS(=O)(=O)N1CCc2cc(NC(=O)c3ccc(Cl)cc3Cl)ccc21,-,-,129,-,-,-
CCOC(=O)c1c(C)nc(C)c(C(=O)OCC)c1-c1ccc(O)c(OC)c1,-,-,-,3.77,-,-
CN(C)c1ccc(N/C=C/C(=O)c2ccco2)cc1,-,.,-,-,-,-
CCn1ccc(C(=O)Nc2cccc(Cl)c2)n1,-,-,141,-,-,-

# Assay outcomes as filed in PubChem.
